Assays:
[1] = test system: Human immunodeficiency virus 1; assay: Antiviral activity against Human immunodeficiency virus 1 NL4.3 infected human CEM cells expressing GFP at 21.20 uM measured up to 8 days postinfection by p24 antigen capture ELISA; format: functional; conditions: Human immunodeficiency virus 1, NL4.3, CCRF-CEM, 192 h
How it was run: (§1)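 CD4+ T-lymphoblastoid CEM-GFP cells were infected with HIV-1 NL4-3 at MOI 0.05, following the lab's published protocol. Cells were then exposed to each compound at a concentration found non-cytotoxic by MTT and kept up to 8 days post infection. Virus was read out by p24 antigen-capture ELISA. IC50 is the concentration giving 50% protection of cells from virus (n = 3).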

[2] = test system: Human immunodeficiency virus 1; assay: Antiviral activity against Human immunodeficiency virus 1 NL4.3 infected human CEM cells expressing GFP measured up to 8 days postinfection by p24 antigen capture ELISA; format: functional, organism-based; conditions: Human immunodeficiency virus 1, NL4.3, CCRF-CEM, 192 h; how it was run: as §1
[3] = test system: Human immunodeficiency virus 1; assay: Antiviral activity against Human immunodeficiency virus 1 NL4.3 infected human CEM cells expressing GFP at 27.42 uM measured up to 8 days postinfection by p24 antigen capture ELISA; format: functional; conditions: Human immunodeficiency virus 1, NL4.3, CCRF-CEM, 192 h; how it was run: as §1
[4] = Cytotoxicity against human CEM cells expressing GFP after 48 to 72 hrs by MTT assay; format: cell-based; conditions: CEM cells expressing GFP (CCRF-CEM)
How it was run: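 MTT cell-viability kit used per the manufacturer's protocol. CEM-GFP cells were seeded at 2 × 10⁴ cells/well and given compound at a range of concentrations, with untreated wells as controls. Formazan was solubilized and read at 540 nm. CC50 is the concentration reducing cell proliferation by 50% (n = 3).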

[5] = Therapeutic index, ratio of CC50 for human CEM cells expressing GFP to IC50 for Human immunodeficiency virus 1 NL4.3; format: cell-based, CCRF-CEM; conditions: read-out: Ratio CC50/IC50
[6] = test system: Human immunodeficiency virus 1; assay: Antiviral activity against Human immunodeficiency virus 1 NL4.3 infected human CEM cells expressing GFP at 35.17 uM measured day 8 on post infection by p24 antigen capture ELISA; format: functional; conditions: Human immunodeficiency virus 1, NL4.3, CCRF-CEM, 192 h; how it was run: as §1
[7] = test system: Human immunodeficiency virus 1; assay: Antiviral activity against Human immunodeficiency virus 1 NL4.3 infected human CEM cells expressing GFP at 30.56 uM measured up to 8 days postinfection by p24 antigen capture ELISA; format: functional; conditions: Human immunodeficiency virus 1, NL4.3, CCRF-CEM, 192 h; how it was run: as §1
[8] = test system: Human immunodeficiency virus 1; assay: Antiviral activity against Human immunodeficiency virus 1 NL4.3 infected human CEM cells expressing GFP at 43.29 uM measured up to 8 days postinfection by p24 antigen capture ELISA; format: functional; conditions: Human immunodeficiency virus 1, NL4.3, CCRF-CEM, 192 h; how it was run: as §1
[9] = test system: Human immunodeficiency virus 1; assay: Antiviral activity against Human immunodeficiency virus 1 NL4.3 infected human CEM cells expressing GFP at 14.98 uM measured up to 8 days postinfection by p24 antigen capture ELISA; format: functional; conditions: Human immunodeficiency virus 1, NL4.3, CCRF-CEM, 192 h; how it was run: as §1
[10] = test system: Human immunodeficiency virus 1; assay: Antiviral activity against Human immunodeficiency virus 1 NL4.3 infected human CEM cells expressing GFP at 8.41 uM measured up to 8 days postinfection by p24 antigen capture ELISA; format: functional; conditions: Human immunodeficiency virus 1, NL4.3, CCRF-CEM, 192 h; how it was run: as §1
[11] = test system: Human immunodeficiency virus 1; assay: Antiviral activity against Human immunodeficiency virus 1 NL4.3 infected human CEM cells expressing GFP at 1.84 uM measured up to 8 days postinfection by p24 antigen capture ELISA; format: functional; conditions: Human immunodeficiency virus 1, NL4.3, CCRF-CEM, 192 h; how it was run: as §1
[12] = test system: Human immunodeficiency virus 1; assay: Antiviral activity against Human immunodeficiency virus 1 NL4.3 infected human CEM cells expressing GFP at 1.68 uM measured up to 8 days postinfection by p24 antigen capture ELISA; format: functional; conditions: Human immunodeficiency virus 1, NL4.3, CCRF-CEM, 192 h; how it was run: as §1
[13] = test system: Human immunodeficiency virus 1; assay: Antiviral activity against Human immunodeficiency virus 1 NL4.3 infected human CEM cells expressing GFP at 65.93 uM measured up to 8 days postinfection by p24 antigen capture ELISA; format: functional; conditions: Human immunodeficiency virus 1, NL4.3, CCRF-CEM, 192 h; how it was run: as §1
[14] = test system: Human immunodeficiency virus 1; assay: Antiviral activity against Human immunodeficiency virus 1 NL4.3 infected human CEM cells expressing GFP at 59.80 uM measured up to 8 days postinfection by p24 antigen capture ELISA; format: functional; conditions: Human immunodeficiency virus 1, NL4.3, CCRF-CEM, 192 h; how it was run: as §1
[15] = test system: Human immunodeficiency virus 1; assay: Antiviral activity against Human immunodeficiency virus 1 NL4.3 infected human CEM cells expressing GFP at 12.30 uM measured up to 8 days postinfection by p24 antigen capture ELISA; format: functional; conditions: Human immunodeficiency virus 1, NL4.3, CCRF-CEM, 192 h; how it was run: as §1
[16] = test system: Human immunodeficiency virus 1; assay: Antiviral activity against Human immunodeficiency virus 1 NL4.3 infected human CEM cells expressing GFP at 18.58 uM measured up to 8 days postinfection by p24 antigen capture ELISA; format: functional; conditions: Human immunodeficiency virus 1, NL4.3, CCRF-CEM, 192 h; how it was run: as §1
[17] = test system: Human immunodeficiency virus 1; assay: Antiviral activity against Human immunodeficiency virus 1 NL4.3 infected human CEM cells expressing GFP at 19.60 uM measured up to 8 days postinfection by p24 antigen capture ELISA; format: functional; conditions: Human immunodeficiency virus 1, NL4.3, CCRF-CEM, 192 h; how it was run: as §1
[18] = test system: Human immunodeficiency virus 1; assay: Antiviral activity against Human immunodeficiency virus 1 NL4.3 infected human CEM cells expressing GFP at 1.59 uM measured up to 8 days postinfection by p24 antigen capture ELISA; format: functional; conditions: Human immunodeficiency virus 1, NL4.3, CCRF-CEM, 192 h; how it was run: as §1
[19] = test system: Human immunodeficiency virus 1; assay: Antiviral activity against Human immunodeficiency virus 1 NL4.3 infected human CEM cells expressing GFP at 23.36 uM measured up to 8 days postinfection by p24 antigen capture ELISA; format: functional; conditions: Human immunodeficiency virus 1, NL4.3, CCRF-CEM, 192 h; how it was run: as §1
[20] = test system: Human immunodeficiency virus 1; assay: Antiviral activity against Human immunodeficiency virus 1 NL4.3 infected human CEM cells expressing GFP at 22.30 uM measured up to 8 days postinfection by p24 antigen capture ELISA; format: functional; conditions: Human immunodeficiency virus 1, NL4.3, CCRF-CEM, 192 h; how it was run: as §1
[21] = test system: Human immunodeficiency virus 1; assay: Antiviral activity against Human immunodeficiency virus 1 NL4.3 infected human CEM cells expressing GFP at 16.73 uM measured up to 8 days postinfection by p24 antigen capture ELISA; format: functional; conditions: Human immunodeficiency virus 1, NL4.3, CCRF-CEM, 192 h; how it was run: as §1
[22] = test system: Human immunodeficiency virus 1; assay: Antiviral activity against Human immunodeficiency virus 1 NL4.3 infected human CEM cells expressing GFP at 31.12 uM measured up to 8 days postinfection by p24 antigen capture ELISA; format: functional; conditions: Human immunodeficiency virus 1, NL4.3, CCRF-CEM, 192 h; how it was run: as §1
[23] = Solubility of the compound; format: physicochemical
[24] = test system: Human immunodeficiency virus 1; assay: Antiviral activity against Human immunodeficiency virus 1 NL4.3 infected human CEM cells expressing GFP at 24.48 uM measured up to 8 days postinfection by p24 antigen capture ELISA; format: functional; conditions: Human immunodeficiency virus 1, NL4.3, CCRF-CEM, 192 h; how it was run: as §1
[25] = test system: Human immunodeficiency virus 1; assay: Antiviral activity against Human immunodeficiency virus 1 NL4.3 infected human CEM cells expressing GFP at […] uM measured up to 8 days postinfection by p24 antigen capture ELISA; format: functional; conditions: Human immunodeficiency virus 1, NL4.3, CCRF-CEM, 192 h
[26] = test system: Human immunodeficiency virus 1; assay: Antiviral activity against Human immunodeficiency virus 1 NL4.3 infected human CEM cells expressing GFP at 20.20 uM measured up to 8 days postinfection by p24 antigen capture ELISA; format: functional; conditions: Human immunodeficiency virus 1, NL4.3, CCRF-CEM, 192 h; how it was run: as §1
[27] = test system: Human immunodeficiency virus 1; assay: Antiviral activity against Human immunodeficiency virus 1 NL4.3 infected human CEM cells expressing GFP at 23.51 uM measured up to 8 days postinfection by p24 antigen capture ELISA; format: functional; conditions: Human immunodeficiency virus 1, NL4.3, CCRF-CEM, 192 h; how it was run: as §1
[28] = test system: Human immunodeficiency virus 1; assay: Antiviral activity against Human immunodeficiency virus 1 NL4.3 infected human CEM cells expressing GFP at 4.98 uM measured up to 8 days postinfection by p24 antigen capture ELISA; format: functional; conditions: Human immunodeficiency virus 1, NL4.3, CCRF-CEM, 192 h
How it was run: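 Human CD4+ T-cell line CEM-GFP infected with HIV-1 NL4.3 at MOI 0.05, then incubated with compound at a non-cytotoxic concentration (chosen from a prior MTT viability assay in CEM-GFP) for up to 8 days post-infection. Protection is read by p24 antigen capture ELISA, n = 3.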

SMILES	IC50 [2] [µM]	CC50 [4] [µM]	selectivity ratio [5]	also measured
C=CCOc1cc(OCCC=C(C)C)c2ccccc2n1	–	–	–	inhibition at 21.2 µM [1]: 16%
C#CCOc1c(CC#C)c(O)nc2ccccc12	11.6	147	12.7	inhibition at 27.42 µM [3]: 92.4%
C#CCOc1cc(O)nc2ccccc12	19.3	103	5.3	inhibition at 35.17 µM [6]: 65.1%
CC(C)=CCOc1cc(O)nc2ccccc12	8.95	77.4	8.64	inhibition at 30.56 µM [7]: 95.5%
CC(C)CCOc1cc(O)nc2ccccc12	3.89	115	29.5	inhibition at 43.29 µM [8]: 76.7%
C#CCOc1cc(OCC=C(C)C)nc2ccccc12	–	–	–	inhibition at 14.98 µM [9]: 2.56%
CC(C)=CCC1(CC=C(C)C)C(=O)Nc2ccccc2C1=O	2.35	62.6	26.6	inhibition at 8.41 µM [10]: 96%
C=CCOc1cc(OCCC(C)C)c2ccccc2n1	–	–	–	inhibition at 1.84 µM [11]: 23%
CC(C)=CCOc1cc(OCCC(C)C)c2ccccc2n1	–	–	–	inhibition at 1.68 µM [12]: 31.2%
CCCCOc1c(CCCC)c(O)nc2ccccc12	34.4	192	5.56	inhibition at 65.93 µM [13]: 81%
CC(C)CCOc1c(CCC(C)C)c(O)nc2ccccc12	34.9	160	4.59	inhibition at 59.8 µM [14]: 88.6%
CC(C)=CCCOc1cc(OCCC=C(C)C)c2ccccc2n1	–	–	–	inhibition at 12.3 µM [15]: 32.7%
C#CCOc1cc(OCCC(C)C)nc2ccccc12	–	–	–	inhibition at 18.58 µM [16]: 56.4%
C#CCOc1cc(OCCCC)nc2ccccc12	–	–	–	inhibition at 19.6 µM [17]: 56.4%
CC(C)=CCCOc1cc(OCCC(C)C)c2ccccc2n1	–	–	–	inhibition at 1.59 µM [18]: 15%
CC(C)CCOc1cc(OCc2ccccc2)nc2ccccc12	–	–	–	inhibition at 23.36 µM [19]: 47%
C=CCOc1cc(OCC=C(C)C)c2ccccc2n1	–	–	–	inhibition at 22.3 µM [20]: 35%
C#CCOc1cc(OCC=C)nc2ccccc12	–	–	–	inhibition at 16.73 µM [21]: 16.1%
C=CCC1(CC=C)C(=O)Nc2ccccc2C1=O	–	–	–	inhibition at 31.12 µM [22]: 44.3%
CCCCC1(CCCC)C(=O)Nc2ccccc2C1=O	–	–	–	solubility [23]: Insoluble
CC(C)Oc1c(C(C)C)c(O)nc2ccccc12	–	–	–	solubility [23]: Insoluble
CCCCCCCCOc1cc(OCCCCCCCC)c2ccccc2n1	–	–	–	solubility [23]: Insoluble
CCCC1(CCC)C(=O)Nc2ccccc2C1=O	16.7	113	6.78	inhibition at 24.48 µM [24]: 74.7%
CC(C)=CCCC1(CCC=C(C)C)C(=O)Nc2ccccc2C1=O	3.23	67.4	20.9	inhibition at 12.3 µM [15]: 82%
CC(C)=CCCOc1c(CCC=C(C)C)c(O)nc2ccccc12	8.76	103	11.8	inhibition at 23.07 µM [25]: 68.3%
CC(C)=CCOc1c(CC=C(C)C)c(O)nc2ccccc12	3.8	71.2	18.7	inhibition at 20.2 µM [26]: 87.5%
C=CC(C)(C)C1(CC=C(C)C)C(=O)Nc2ccccc2C1=O (stereo not given) [BUCHAPINE]	2.99	55.9	18.7	inhibition at 23.51 µM [27]: 80.1%
Cc1cn([C@H]2C[C@H](N=[N+]=[N-])[C@@H](CO)O2)c(=O)[nH]c1=O [ZIDOVUDINE]	1.04	–	–	inhibition at 4.98 µM [28]: 89.8%
